Experimental findings from ChEMBL document CHEMBL4014347, “Targeting Mycolic Acid Transport by Indole-2-carboxamides for the Treatment of Mycobacterium abscessus Infections” (J Med Chem, 2017) are described below.

Structures are written as SMILES. In brackets after ≈: the same amount, converted by molar mass.

Data set [1] concerns Mycobacteroides abscessus. Briefly: Antibacterial activity against Mycobacterium abscessus CIP104536 after 3 to 5 days by two fold serial dilution method. The data set is classed as functional. In short, it runs like this:
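Broth microdilution per CLSI in cation-adjusted Mueller–Hinton broth; exponential-phase inoculum 5 × 10^6 CFU/mL; two-fold serial dilutions from highest concentration, solvent wells as control; 30 °C for 3−5 days; MIC read visually and confirmed by absorbance at 560 nm; triplicate on three independent occasions.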

In data set [2] the test system is Mycobacterium tuberculosis. The data set can be described thus: Antibacterial activity against Mycobacterium tuberculosis by AlamarBlue assay. The data set is classed as functional. (Resazurin is reduced to fluorescent resorufin, in cell work by metabolically active cells.)
The subject of a further data set is Vero. The data set can be described thus: Cytotoxicity against African green monkey Vero cells. The data set is classed as cell-based. Particulars: Chlorocebus sabaeus.
A short description of data set [3]: Selectivity index, ratio of IC50 for African green monkey Vero cells to MIC=<90 for Mycobacterium tuberculosis. It counts as toxicity. Particulars: read-out: Selectivity Index.
Data set [4] is described as follows: Selectivity index, ratio of IC50 for African green monkey Vero cells to MIC for Mycobacterium abscessus CIP104536. Particulars: read-out: Selectivity Index. The data set is classed as toxicity.
Data set [5] has as its system Mycobacterium tuberculosis. Briefly: Inhibition of C-terminal His-tagged Mycobacterium tuberculosis Ag85C expressed in Escherichia coli C41 (DE3) at 2.5 to 50 uM after 1 hr by resorufin butyrate-based fluorescence assay. In short, it runs like this: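 Purified Ag85C mycolyltransferase activity measured with the fluorescent probe resorufin butyrate; compounds tested at 2.5 to 50 μM.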

The compound `CCCCCCCCNC(=O)c1cc2c(Cl)cc(Cl)cc2[nH]1` had a minimal inhibitory concentration (MIC) in data set [1] of more than 32 µg/mL. Besides, in data set [2], the “MIC=<90” value amounted to 128 µg/mL (≈ 375 µM).
Regarding `C[C@@H]1[C@@H](NC(=O)c2cc3c(F)cc(F)cc3[nH]2)C[C@H]2C[C@@H]1C2(C)C`, in data set [1], the MIC was 32 µg/mL (≈ 96.3 µM). For the same compound, the “MIC=<90” value in data set [2] turned out to be 0.0039 µg/mL (≈ 0.0117 µM). The same compound came in with a concentration for half-maximal inhibition (IC50) with Vero not below 64 µg/mL. For the same compound, the selectivity ratio in data set [3] was not below 16400; in data set [4], not below 2.
In data set [1], `Cc1cc(C)c2cc(C(=O)NC34CC5CC(CC(C5)C3)C4)oc2c1` yielded a minimal inhibitory concentration (MIC) of 1 µg/mL (≈ 3.09 µM). For the same compound, the “MIC=<90” value in data set [2] was 1 µg/mL (≈ 3.09 µM).
Turning to `O=C(NC12CC3CC(CC(C3)C1)C2)c1cc2ccc(Br)cc2[nH]1`, the lowest concentration to inhibit growth in data set [1] (MIC) was 16 µg/mL (≈ 42.9 µM). The “MIC=<90” value in data set [2] came out at 0.0156 µg/mL (≈ 0.0418 µM). The compound also had a half-maximal inhibitory concentration (IC50) with Vero not below 64 µg/mL. For the same compound, the selectivity ratio in data set [3] is not below 4100; in data set [4], not below 4.
With `CO[C@H]1/C=C/O[C@@]2(C)Oc3c(C)c(O)c4c(O)c(c(/C=N/N5CCN(C)CC5)c(O)c4c3C2=O)NC(=O)/C(C)=C\C=C\[C@H](C)[C@H](O)[C@@H](C)[C@@H](O)[C@@H](C)[C@H](OC(C)=O)[C@@H]1C` [RIFAMPIN], the IC50 in the data set on Vero is more than 256 µg/mL.
With `Cc1cccc2cc(C(=O)NC3CCCCCC3)[nH]c12`, inhibition of growth in data set [1] (MIC) required 16 µg/mL (≈ 59.2 µM). Further, the “MIC=<90” value in data set [2] worked out at 1 µg/mL (≈ 3.7 µM).
Taken in the same sequence, the figures for `C[C@@H](NC(=O)c1cc2c(Cl)cc(Cl)cc2[nH]1)C1CCCCC1` were 0.5 µg/mL (≈ 1.47 µM) and 2 µg/mL (≈ 5.9 µM).
With `Cc1ccc2[nH]c(C(=O)NC3CCCCCC3)cc2c1`, the MIC in data set [1] was determined as 0.25 µg/mL (≈ 0.925 µM). In addition, the “MIC=<90” value in data set [2] is 0.25 µg/mL (≈ 0.925 µM).
Take `O=C(NC1CCCCCCC1)c1cc2cc(Cl)ccc2o1`: the MIC in data set [1] amounted to 0.5 µg/mL (≈ 1.64 µM). The “MIC=<90” value in data set [2] came to 8 µg/mL (≈ 26.2 µM).
The like results for `O=C(NC1CCCCCCC1)c1cc2c(C(F)(F)F)cc(C(F)(F)F)cc2[nH]1` were, in that order, 0.5 µg/mL (≈ 1.23 µM) and 0.0156 µg/mL (≈ 0.0384 µM).
On to `O=c1c2ccccc2[se]n1-c1ccccc1`, for which the inhibition entry in data set [5] is “Dose-dependent effect”.
Regarding `C[C@@H]1[C@@H](NC(=O)c2cc3c(Cl)cc(Cl)cc3[nH]2)C[C@H]2C[C@@H]1C2(C)C`, inhibition of growth in data set [1] (MIC) required 128 µg/mL (≈ 350 µM). Moreover, the “MIC=<90” value in data set [2] was determined as 0.0078 µg/mL (≈ 0.0214 µM). The compound also returned a 50% inhibitory concentration (IC50) in the data set with Vero of 16 µg/mL (≈ 43.8 µM). For the same compound, the selectivity ratio in data set [3] was found to be 2050; in data set [4], 0.125.
In the case of `O=C(NC1CCCCCC1)c1cc2c(F)cc(F)cc2[nH]1`, in data set [1], inhibition of growth (MIC) required 0.125 µg/mL (≈ 0.428 µM). In addition, the “MIC=<90” value in data set [2] was 0.031 µg/mL (≈ 0.106 µM).
Turning to `O=C(NC12CC3CC(CC(C3)C1)C2)c1cc2c(Cl)cc(Cl)cc2[nH]1`, the MIC in data set [1] is more than 32 µg/mL. The “MIC=<90” value in data set [2] was found to be 0.0039 µg/mL (≈ 0.0107 µM). Further, in the data set with Vero, the IC50 is not below 32 µg/mL. The values for the selectivity ratio in data set [3] and in data set [4] were not below 8210 and not below 1, respectively.
`NNC(=O)c1ccncc1` [ISONIAZID]: in data set [2], the “MIC=<90” value is 0.04 µg/mL (≈ 0.292 µM). The compound further had a half-inhibitory concentration (IC50) with Vero of more than 256 µg/mL. In data set [3], the selectivity ratio is more than 6400.

What is called MIC is the lowest concentration found to suppress growth. As a reminder, the IC50 is the midpoint of a concentration-inhibition curve.
